A short description of experiment [1]: reducers of endogenous Her2 protein level, primary screen, SKBR3 breast tumor cells, AlphaScreen, ATP viability (AID 461;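 active = Her2 level under about 52% in both replicate screens, with viability over 70% of control, limit read from the data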;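 as to Her2 level: lower value means less Her2 protein in the cells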;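 as to viability: percent of carrier control wells set as 100% viability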). To be noted: 18-24 h, measured here: SKBR3 viability, ATP luminescence, at 10 µM.
Experiment [2] has as its target Receptor tyrosine-protein kinase erbB-2 (Homo sapiens) (UniProt P04626). Described as above. The settings on record: 18-24 h, at 10 µM, stronger effect = lower value.
A short description of experiment [3]: SK-BR-3 cell growth inhibitors, pilot screen, 24 h, human (AID 572;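 active = viability at or below 10% of carrier control in both of two separate runs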;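 also: compound exposure lasted between 18 and 24 h rather than exactly 24 h; 100% = carrier-treated control wells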). The settings on record: SK-BR-3 viability, CellTiter-Glo luminescence, at 10 µM, stronger effect = lower value.
The nature of experiment [4]: HUVEC growth inhibition – cell-based, human, primary screen (AID 575;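 active = viability at or below 30% in both replicate assays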;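 also: 100% = median of untreated cell wells with 0.1% DMSO on each plate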). To be noted: HUVEC proliferation, CellTiter-Glo luminescence, 72 h; at 10 µM; stronger effect = lower value. Put shortly: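 Test system – primary HUVEC, no more than 12 passages · Dosing – one dose, 10 µM final, 0.1% DMSO · Times – 72 h treatment at 37 °C · Measured by – ATP-based CellTiter-Glo luminescent read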

The nature of experiment [5]: growth inhibitors of H69AR lung tumor, primary screen, human, duplicate replicates (AID 580).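 Also: 100% = mean luminescence of untreated wells and 0% = no signal.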 To be noted: H69AR lung tumor cells viability, ATP luminescence, 72 h; at 10 µM; stronger effect = lower value.
Experiment [6] can be described thus: reversal of MRP1-mediated doxorubicin resistance, pilot screen, H69AR cells, doxorubicin co-treatment (AID 601;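 active = viability loss from added drug above about 55%, and viability with drug at most 40%, in both replicates, limit read from the data, passing the limit was not always enough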). The settings on record: CellTiter-Glo, 72 h, at 10 µM; for differential viability (reversal): stronger effect = higher value.
The nature of experiment [7]: 384-well plate pilot, post-Golgi transport modulator project, inhibition of yeast transport mutant growth (AID 636; in the data active = inhibition above about 31%). The settings on record: absorbance 615 nm, about 18 h, stronger effect = higher value.
Experiment [8] is described as follows: growth suppression of yeast trafficking mutant, preliminary HTS, modulators of trafficking downstream of Golgi apparatus project, 1536-format plate, OD 615 nm (AID 637; in the data active = inhibition above about 30%). The settings on record: yeast transport mutant growth, absorbance 615 nm, 18 h; stronger effect = higher value.
[9] abbreviates: H69AR cells + 2 uM doxorubicin, measured here: viability with 2 uM doxorubicin, stronger effect = lower value.
Where [10] appears, read: H69AR cells, compound alone cytotoxicity.

The source made the active and inactive calls.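 The calls were made as follows, unless noted: active = viability at or under a set limit in both replicates, limit being median viability minus 3 SD (cut at about 48% in these data, passing the limit was not always enough); inconclusive = at or under the limit in just one replicate; inactive = at or above the limit in both replicates.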

Chain of Receptor tyrosine-protein kinase erbB-2 (Homo sapiens) (P04626 whole entry, looked up): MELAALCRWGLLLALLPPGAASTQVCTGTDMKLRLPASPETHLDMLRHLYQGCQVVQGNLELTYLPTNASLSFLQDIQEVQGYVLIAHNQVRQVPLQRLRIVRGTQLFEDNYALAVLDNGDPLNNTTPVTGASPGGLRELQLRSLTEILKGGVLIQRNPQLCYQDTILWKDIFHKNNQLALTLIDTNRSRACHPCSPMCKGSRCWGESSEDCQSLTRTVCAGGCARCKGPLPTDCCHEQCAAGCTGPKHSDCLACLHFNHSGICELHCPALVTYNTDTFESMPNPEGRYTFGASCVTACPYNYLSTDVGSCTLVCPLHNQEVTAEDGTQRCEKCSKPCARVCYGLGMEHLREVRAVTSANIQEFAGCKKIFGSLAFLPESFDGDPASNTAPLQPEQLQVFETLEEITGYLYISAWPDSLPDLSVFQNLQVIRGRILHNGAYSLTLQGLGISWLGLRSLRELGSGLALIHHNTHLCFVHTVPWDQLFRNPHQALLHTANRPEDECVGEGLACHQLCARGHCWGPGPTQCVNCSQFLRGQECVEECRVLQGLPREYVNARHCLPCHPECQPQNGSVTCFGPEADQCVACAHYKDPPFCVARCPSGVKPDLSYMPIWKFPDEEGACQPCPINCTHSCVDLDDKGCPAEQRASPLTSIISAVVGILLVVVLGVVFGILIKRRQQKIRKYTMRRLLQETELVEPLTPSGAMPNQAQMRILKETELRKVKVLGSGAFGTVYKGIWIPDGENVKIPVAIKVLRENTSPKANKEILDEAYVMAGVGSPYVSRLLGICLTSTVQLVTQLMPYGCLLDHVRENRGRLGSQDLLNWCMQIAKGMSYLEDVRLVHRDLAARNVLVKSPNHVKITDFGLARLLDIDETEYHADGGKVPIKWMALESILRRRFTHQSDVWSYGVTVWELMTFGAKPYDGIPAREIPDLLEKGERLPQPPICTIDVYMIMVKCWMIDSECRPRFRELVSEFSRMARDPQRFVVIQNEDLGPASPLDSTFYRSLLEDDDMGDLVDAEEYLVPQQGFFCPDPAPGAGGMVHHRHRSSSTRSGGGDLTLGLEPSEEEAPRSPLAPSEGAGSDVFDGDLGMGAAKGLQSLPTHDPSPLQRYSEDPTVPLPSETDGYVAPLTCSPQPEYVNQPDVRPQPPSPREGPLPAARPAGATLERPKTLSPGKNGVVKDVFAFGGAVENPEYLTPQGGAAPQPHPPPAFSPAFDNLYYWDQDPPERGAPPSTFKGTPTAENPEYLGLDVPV

Regarding `COc1ccccc1C(=O)N1CCN(CCc2ccccc2)CC1`, the viability in experiment [1] is 102%; in experiment [3], 102% (inactive); in experiment [4] it was 88.2% (inactive); in experiment [5] it was 103% (inactive); in experiment [6] (setting [9]), 99.2%; in experiment [6] (setting [10]) it was 103%. Moreover, in experiment [2], the Her2 level is 124% (inactive). The differential viability (reversal) in experiment [6] (H69AR cells + 2 uM doxorubicin) is 3.95% (inactive). In addition, the inhibition in experiment [7] is 0% (inactive); in experiment [8], -4.17% (inactive).
For the molecule `CCn1c(SCC(=O)Nc2cc(C)on2)nc2sc3c(c2c1=O)CCCC3`, the viability is 91% in experiment [1]; 91% (inactive) in experiment [3]; 84.5% (inactive) in experiment [4]; 12.6% (active) in experiment [5]; 10.6% in experiment [6] (setting [9]); 12.6% in experiment [6] (setting [10]). In addition, in experiment [2], the Her2 level is 76.5% (inactive). The differential viability (reversal) in experiment [6] (H69AR cells + 2 uM doxorubicin) was 2.02% (inactive). In addition, the inhibition in experiment [7] is -4.93% (inactive); in experiment [8] it was 7.78% (inactive).
With `CCOc1cccc(Oc2ccc(C(F)(F)F)cn2)c1`, the viability in experiment [1] was 99%; in experiment [3], 99% (inactive); in experiment [4], 99.6% (inactive); in experiment [5], 99.9% (inactive); in experiment [6] (setting [9]), 93.3%; in experiment [6] (setting [10]), 99.9%. The Her2 level in experiment [2] is 93.5% (inactive). Also, the differential viability (reversal) in experiment [6] (H69AR cells + 2 uM doxorubicin) is 6.58% (inactive). Besides, the inhibition in experiment [7] is -7.33% (inactive); in experiment [8], 0.81% (inactive).
For the molecule `Cc1cc(N2CCN(C)CC2)nc(N2CCOCC2)n1`, the viability in experiment [1] is 105%; in experiment [3] it was 105% (inactive); in experiment [4] it was 97.7% (inactive); in experiment [5], 92.2% (inactive); in experiment [6] (setting [9]) it was 87.4%; in experiment [6] (setting [10]) it was 92.2%. Besides, in experiment [2], the Her2 level is 89.5% (inactive). Besides, the differential viability (reversal) in experiment [6] (H69AR cells + 2 uM doxorubicin) is 4.88% (inactive). Besides, the inhibition in experiment [7] is -3.82% (inactive); in experiment [8], -8.17% (inactive).
In the case of `CC1(C)NC(=O)N(CC(O)COc2ccc(-c3ccccc3)cc2)C1=O` (stereo not given), the viability in experiment [1] was 101%; in experiment [3], 101% (inactive); in experiment [4], 74.3% (inactive); in experiment [5] it was 96.7% (inactive); in experiment [6] (setting [9]), 93.5%; in experiment [6] (setting [10]), 96.7%. Besides, in experiment [2], the Her2 level is 102% (inactive). The differential viability (reversal) in experiment [6] (H69AR cells + 2 uM doxorubicin) was 3.21% (inactive). The inhibition was -2.24% (inactive) in experiment [7] and -4.83% (inactive) in experiment [8].
In the case of `CC(=O)C1=C(C)OC(N)=C(C#N)C1c1ccncc1` (stereo not given), the viability in experiment [1] was 133%; in experiment [3], 133% (inactive); in experiment [4] it was 115% (inactive); in experiment [5], 93.2% (inactive); in experiment [6] (setting [9]) it was 84.8%; in experiment [6] (setting [10]), 93.2%. Also, the Her2 level in experiment [2] was 80.5% (inactive). Moreover, in experiment [6] (H69AR cells + 2 uM doxorubicin), the differential viability (reversal) is 8.39% (inactive). The figures for the inhibition in experiment [7] and in experiment [8] were -5.6% (inactive) and 5.41% (inactive), respectively.
In the case of `CCOC(=O)C1CCCN(Cc2nc(N)nc(Nc3ccccc3)n2)C1` (stereo not given), the viability in experiment [1] is 100%; in experiment [3] it was 100% (inactive); in experiment [4], 92.8% (inactive); in experiment [5] it was 91.1% (inactive); in experiment [6] (setting [9]), 85.5%; in experiment [6] (setting [10]), 91.1%. Besides, the Her2 level in experiment [2] is 87% (inactive). Moreover, the differential viability (reversal) in experiment [6] (H69AR cells + 2 uM doxorubicin) was 5.62% (inactive). The figures for the inhibition in experiment [7] and in experiment [8] were 1.05% (inactive) and 0.32% (inactive), respectively.
`CN(C)c1cccc(NC(=O)CCc2ccccc2)c1`: the viability in experiment [1] was 86%; in experiment [3], 86% (inactive); in experiment [4], 89.9% (inactive); in experiment [5] it was 94.5% (inactive); in experiment [6] (setting [9]) it was 102%; in experiment [6] (setting [10]), 94.5%. Further, the Her2 level in experiment [2] is 90% (inactive). Also, the differential viability (reversal) in experiment [6] (H69AR cells + 2 uM doxorubicin) was -7.99% (inactive). The inhibition in experiment [7] was -5.89% (inactive); in experiment [8], 2.38% (inactive).
For the molecule `COc1cc(C(Nc2ccc3c(c2)OCO3)C(=O)NC2CCCCC2)cc(OC)c1OC` (stereo not given), the viability was 74.5% in experiment [1]; 74.5% (inactive) in experiment [3]; 94.2% (inactive) in experiment [4]; 93% (inactive) in experiment [5]; 99.4% in experiment [6] (setting [9]); 93% in experiment [6] (setting [10]). In experiment [2], the Her2 level was 75% (inactive). Also, the differential viability (reversal) in experiment [6] (H69AR cells + 2 uM doxorubicin) was -6.39% (inactive). Further, the results for the inhibition in experiment [7] and in experiment [8] were -4.32% (inactive) and 7.94% (inactive), respectively.
As to `CCOC(=O)c1ccc(NC(=O)CSc2nnc(COc3ccccc3)n2C)cc1`, the viability in experiment [1] was 110%; in experiment [3], 110% (inactive); in experiment [4], 85.3% (inactive); in experiment [5] it was 107% (inactive); in experiment [6] (setting [9]) it was 98.1%; in experiment [6] (setting [10]) it was 107%. Further, the Her2 level in experiment [2] is 113% (inactive). Besides, in experiment [6] (H69AR cells + 2 uM doxorubicin), the differential viability (reversal) is 8.77% (inactive). Moreover, the results for the inhibition in experiment [7] and in experiment [8] were -1.3% (inactive) and -9.67% (inactive), respectively.
Consider `CCn1ncc(C2=NOC(C(=O)N3CCC(C(N)=O)CC3)C2)c1C` (stereo not given), for which the viability in experiment [1] was 104%; in experiment [3] it was 104% (inactive); in experiment [4], 98.6% (inactive); in experiment [5] it was 101% (inactive); in experiment [6] (setting [9]), 103%; in experiment [6] (setting [10]) it was 101%. Besides, the Her2 level in experiment [2] is 106% (inactive). In addition, the differential viability (reversal) in experiment [6] (H69AR cells + 2 uM doxorubicin) is -2.31% (inactive). For the same molecule, the results for the inhibition in experiment [7] and in experiment [8] were -1.05% (inactive) and 15.2% (inactive), respectively.
Regarding `Cc1ccccc1C(=O)NC1CCN(Cc2nnnn2Cc2ccccc2)CC1`, the viability was 93.5% in experiment [1]; 93.5% (inactive) in experiment [3]; 91.3% (inactive) in experiment [4]; 98.2% (inactive) in experiment [5]; 95.6% in experiment [6] (setting [9]); 98.2% in experiment [6] (setting [10]). The Her2 level in experiment [2] is 78% (inactive). Moreover, the differential viability (reversal) in experiment [6] (H69AR cells + 2 uM doxorubicin) is 2.56% (inactive). The inhibition in experiment [7] was -4.46% (inactive); in experiment [8], 3.49% (inactive).
In the case of `CC1Cc2ccccc2N1C(=O)c1cccnc1` (stereo not given), the viability in experiment [1] is 121%; in experiment [3] it was 121% (inactive); in experiment [4], 92.8% (inactive); in experiment [5], 98.1% (inactive); in experiment [6] (setting [9]), 96%; in experiment [6] (setting [10]), 98.1%. Further, the Her2 level in experiment [2] was 91.5% (inactive). The differential viability (reversal) in experiment [6] (H69AR cells + 2 uM doxorubicin) was 2.02% (inactive). Moreover, the values for the inhibition in experiment [7] and in experiment [8] were -2.21% (inactive) and -0.16% (inactive), respectively.
Regarding `CCOC(=O)N1CCN(C(=O)CN(C)S(=O)(=O)c2ccc(OC)c(OC)c2)CC1`, the viability in experiment [1] was 100%; in experiment [3] it was 100% (inactive); in experiment [4], 104% (inactive); in experiment [5] it was 91.5% (inactive); in experiment [6] (setting [9]) it was 88.3%; in experiment [6] (setting [10]), 91.5%. In addition, the Her2 level in experiment [2] is 94.5% (inactive). Moreover, the differential viability (reversal) in experiment [6] (H69AR cells + 2 uM doxorubicin) is 3.21% (inactive). Further, the inhibition is -6.84% (inactive) in experiment [7] and 1.97% (inactive) in experiment [8].

The values are drawn from PubChem BioAssay.
